In ChEMBL document CHEMBL1146388, “1-Arylpiperazinyl-4-cyclohexylamine derived isoindole-1,3-diones as potent and selective alpha-1a/1d adrenergic receptor ligands” (Bioorg Med Chem Lett, 2007):

Key:
[1] = target: Adrenergic receptors; alpha-1 A & B (Homo sapiens) (UniProt P35348+P35368); test: Selectivity ratio, Ki for human adrenergic alpha-1b receptor to Ki for human adrenergic alpha-1a receptor; type: protein assay
How it was run: (§1)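 Competition binding against 125I-HEAT on COS cell membranes expressing cloned human α1a-, α1b- or α1d-adrenergic receptor. Affinities are reported as Ki (nM). Selectivity is expressed as Ki(α1b)/Ki(α1a) and Ki(α1b)/Ki(α1d).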

[2] = species on record: Homo sapiens; test: Selectivity ratio, Ki for human adrenergic alpha-1b receptor to Ki for human adrenergic alpha-1d receptor; how it was run: as §1
[3] = target: T1, Alpha-1A adrenergic receptor (Homo sapiens, UniProt P35348); test: Displacement of [125]HEAT from human adrenergic alpha-1a receptor expressed in COS cells
T1 sequence (P35348 whole entry): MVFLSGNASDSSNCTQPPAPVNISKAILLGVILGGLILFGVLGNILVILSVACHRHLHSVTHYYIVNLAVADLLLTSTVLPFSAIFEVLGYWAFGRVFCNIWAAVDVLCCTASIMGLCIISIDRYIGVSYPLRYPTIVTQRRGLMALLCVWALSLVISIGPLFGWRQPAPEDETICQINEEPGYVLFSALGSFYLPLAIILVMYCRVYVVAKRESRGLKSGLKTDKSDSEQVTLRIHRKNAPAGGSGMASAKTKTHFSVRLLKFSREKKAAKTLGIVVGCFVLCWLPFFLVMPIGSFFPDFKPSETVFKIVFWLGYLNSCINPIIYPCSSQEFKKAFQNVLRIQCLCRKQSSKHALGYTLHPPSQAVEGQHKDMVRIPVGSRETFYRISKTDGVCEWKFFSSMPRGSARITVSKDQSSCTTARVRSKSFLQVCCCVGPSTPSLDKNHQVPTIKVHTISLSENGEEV

[4] = target: T2, Alpha-1D adrenergic receptor (Homo sapiens, UniProt P25100); test: Displacement of [125]HEAT from human adrenergic alpha-1d receptor expressed in COS cells
T2 sequence (P25100 whole entry): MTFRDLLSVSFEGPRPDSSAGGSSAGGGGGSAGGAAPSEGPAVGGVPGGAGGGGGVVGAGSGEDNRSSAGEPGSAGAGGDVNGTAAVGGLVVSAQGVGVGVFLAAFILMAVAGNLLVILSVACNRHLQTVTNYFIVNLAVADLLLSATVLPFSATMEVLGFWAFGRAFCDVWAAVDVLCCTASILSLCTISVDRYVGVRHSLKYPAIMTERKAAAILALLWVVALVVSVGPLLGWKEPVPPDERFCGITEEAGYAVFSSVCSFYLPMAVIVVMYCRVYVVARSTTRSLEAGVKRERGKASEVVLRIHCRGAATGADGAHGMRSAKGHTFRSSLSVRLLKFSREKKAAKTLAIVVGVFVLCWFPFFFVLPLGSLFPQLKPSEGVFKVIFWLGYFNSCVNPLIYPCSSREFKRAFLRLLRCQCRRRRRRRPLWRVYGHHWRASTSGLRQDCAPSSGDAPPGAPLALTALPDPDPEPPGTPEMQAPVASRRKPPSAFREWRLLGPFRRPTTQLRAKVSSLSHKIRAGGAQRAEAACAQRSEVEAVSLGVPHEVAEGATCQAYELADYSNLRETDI

[5] = target: T3, Alpha-1B adrenergic receptor (Homo sapiens, UniProt P35368); test: Displacement of [125]HEAT from human adrenergic alpha-1b receptor expressed in COS cells
T3 sequence (P35368 whole entry): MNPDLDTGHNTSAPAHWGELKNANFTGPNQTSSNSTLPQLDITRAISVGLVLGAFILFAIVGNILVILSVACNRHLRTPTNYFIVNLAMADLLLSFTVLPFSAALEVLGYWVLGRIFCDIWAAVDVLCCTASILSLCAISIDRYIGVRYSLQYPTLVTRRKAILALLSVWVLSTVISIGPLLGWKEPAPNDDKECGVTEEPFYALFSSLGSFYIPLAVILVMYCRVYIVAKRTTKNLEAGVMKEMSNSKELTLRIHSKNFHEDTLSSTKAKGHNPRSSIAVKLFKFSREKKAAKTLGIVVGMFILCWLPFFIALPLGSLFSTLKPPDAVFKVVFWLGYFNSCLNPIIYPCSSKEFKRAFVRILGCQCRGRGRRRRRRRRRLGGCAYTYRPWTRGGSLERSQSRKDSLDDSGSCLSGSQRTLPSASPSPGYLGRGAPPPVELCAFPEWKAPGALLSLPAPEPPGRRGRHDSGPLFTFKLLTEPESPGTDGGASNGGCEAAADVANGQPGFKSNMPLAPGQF

Row | Ratio Ki [1] | Ratio Ki [2] | Ki [3] [nM] | Ki [4] [nM] | Ki [5] [nM] | Structure (SMILES)
1 | 56 | 30 | 0.8 | 1.5 | – | CC(C)Oc1ccccc1N1CCN(C2CCC(N3C(=O)c4cccnc4C3=O)CC2)CC1 (stereo not drawn)
2 | 56 | 28 | 0.4 | 0.8 | – | CC(C)Oc1ccccc1N1CCN(C2CCC(N3C(=O)c4ccncc4C3=O)CC2)CC1 (stereo not drawn)
3 | 401 | 3610 | – | 0.3 | – | CC(C)Oc1ccccc1N1CCN(C2CCC(N3C(=O)c4cc(Cl)c(Cl)cc4C3=O)CC2)CC1 (stereo not drawn)
4 | 8 | 75 | 1.8 | 0.2 | 15 | CC(C)Oc1ccccc1N1CCN(C2CCC(N3C(=O)c4ccc5ccccc5c4C3=O)CC2)CC1 (stereo not drawn)
5 | 109 | 136 | – | – | – | CC(C)Oc1ccccc1N1CCN(C2CCC(N3C(=O)c4c(F)c(F)c(F)c(F)c4C3=O)CC2)CC1 (stereo not drawn)
6 | – | – | 0.2 | 0.09 | 18 | CC(C)Oc1ccccc1N1CCN(C2CCC(N3C(=O)c4cccc(F)c4C3=O)CC2)CC1 (stereo in doubt; 6c) [listing 1 of 2 here]
7 | 90 | 200 | – | – | – | CC(C)Oc1ccccc1N1CCN(C2CCC(N3C(=O)c4cccc(F)c4C3=O)CC2)CC1 (stereo in doubt; 6c) [listing 2 of 2 here]
8 | – | – | 1 | 14.9 | 127 | CC(C)Oc1ccccc1N1CCN(C2CCC(N3C(=O)c4cccc(F)c4C3=O)CC2)CC1 (stereo in doubt; 6d) [listing 1 of 2 here]
9 | 127 | 9 | – | – | – | CC(C)Oc1ccccc1N1CCN(C2CCC(N3C(=O)c4cccc(F)c4C3=O)CC2)CC1 (stereo in doubt; 6d) [listing 2 of 2 here]
10 | – | – | 15 | 16.4 | 269 | CC(C)Oc1ccccc1N1CCN(C2CCC(N3C(=O)c4ccc5ccc(F)cc5c4C3=O)CC2)CC1 (stereo in doubt; 6f) [listing 1 of 2 here]
11 | 18 | 16 | – | – | – | CC(C)Oc1ccccc1N1CCN(C2CCC(N3C(=O)c4ccc5ccc(F)cc5c4C3=O)CC2)CC1 (stereo in doubt; 6f) [listing 2 of 2 here]
12 | – | – | 3.9 | 0.5 | 46.5 | CC(C)Oc1ccccc1N1CCN(C2CCC(N3C(=O)c4ccc5ccc(F)cc5c4C3=O)CC2)CC1 (stereo in doubt; 6g) [listing 1 of 2 here]
13 | 12 | 93 | – | – | – | CC(C)Oc1ccccc1N1CCN(C2CCC(N3C(=O)c4ccc5ccc(F)cc5c4C3=O)CC2)CC1 (stereo in doubt; 6g) [listing 2 of 2 here]
